Calls of active or inactive are those of the source. The calls are words filed in the database; no cut-off is given here.
What was measured:
CCRF-CEM [1] = assay: Cellular uptake in human CEM cells at 1 uM after 12 hrs by confocal microscopic analysis; assay type: ADME, cell-based
How it was run: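 CEM cells incubated 12 h with FITC-labelled conjugate (0.5 and 1 µM) or with 1 µM FITC-labelled naked PNA. Cells then washed, nuclei DAPI-stained, and imaged by confocal microscopy with FITC read at 488 nm.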

CCRF-CEM [2] = assay: Cellular uptake in human CEM cells at 2 uM after overnight incubation; assay type: ADME, cell-based
Nucleic Acid [3] = assay: Induction of HIV1 transactivation response element RNA cleavage in presence of metal ion; assay type: nucleic-acid assay; conditions: Human immunodeficiency virus 1
Nucleic Acid [4] = assay: Binding affinity to HIV1 32-P labeled transactivation response element RNA at compound:RNA ratio of 1:1 after 1 hr by gel mobility shift assay; assay type: nucleic-acid assay; conditions: Human immunodeficiency virus 1
How it was run: (§1)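 10 nM 32P-labelled 82-nt TAR RNA run-off transcript (T7) incubated with conjugate in 50 mM Tris-HCl pH 7.8, 60 mM KCl, 5 mM MgCl2, 1 h at room temperature. Molar ratios of conjugate to RNA were 0–5.0. Samples were run on native 8% polyacrylamide gel in TBE, 100 V, 4 h, room temperature, then PhosphorImager read-out.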

Nucleic Acid [5] = assay: Induction of HIV1 transactivation response element RNA cleavage; assay type: nucleic-acid assay; conditions: Human immunodeficiency virus 1
Nucleic Acid [6] = assay: Effect on HIV1 transactivation response element RNA-mediated LTR expression transfected in human CEM cells at 0.1 to 2 uM after 24 hrs by luciferase reporter gene assay; assay type: cell-based; conditions: Human immunodeficiency virus 1, CCRF-CEM
How it was run: (§2)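 CEM cells (0.5×10^6/well) transfected with pHIV-1 LTR-Luc (2 µg) and pRL-SV40 (500 ng), with or without pCMV-Tat (2 µg). Conjugates added 2 h later, and cells grown in RPMI/10% FBS at 37 °C. At 24 h, dual-luciferase read-out; firefly normalised to Renilla and expressed as % of untreated cells. Mean ± SEM of two independent experiments.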

Nucleic Acid [7] = assay: Inhibition of HIV1 transactivation response element RNA-mediated LTR expression transfected in human CEM cells coexpressing CMV-Tat at 0.1 to 2 uM after 24 hrs by luciferase reporter gene assay; assay type: cell-based; conditions: Human immunodeficiency virus 1, CCRF-CEM; how it was run: as §2
Nucleic Acid [8] = assay: Inhibition of HIV1 transactivation response element RNA-mediated LTR expression transfected in human CEM cells coexpressing CMV-Tat at 1 uM after 24 hrs by luciferase reporter gene assay; assay type: cell-based; conditions: Human immunodeficiency virus 1, CCRF-CEM; how it was run: as §2
Nucleic Acid [9] = assay: Inhibition of transactivation response element RNA-mediated transcription in HIV1 pseudovirions infected in human CEM cells assessed as reduction in luciferase activity incubated 48 hrs post-infection measured after 72 hrs by reporter gene assay; assay type: cell-based
How it was run: (§3)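 CEM 12D7 cells (1×10^6 in 1 mL) infected 2 h with VSV-G-pseudotyped NL4-3.Luc.R-E- virions (14 ng p24), washed and cultured. Conjugate added 48 h post-infection. After 76 h, cells lysed and firefly luciferase measured; IC50 calculated. Mean of two independent experiments.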

Nucleic Acid [10] = assay: Binding affinity to HIV1 32-P labeled transactivation response element RNA assessed as gel mobility shift at compound:RNA ratio of 0.5:1 after 1 hr by gel mobility shift assay; assay type: nucleic-acid assay; conditions: Human immunodeficiency virus 1; how it was run: as §1
[11] = Chemical stability of the compound in aqueous HCl solution after 3 days by HPLC analysis; assay type: physicochemical; conditions: buffer, 72 h
How it was run: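 Conjugate held in 0.1 M aqueous HCl at 37 °C for 3 days. HPLC retention time compared with untreated sample.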

CCRF-CEM [12] = assay: Cytotoxicity against human CEM cells assessed as inhibition of [3H]thymidine incorporation at 0.1 and 0.5 mM after 48 hrs by scintillation counting; assay type: cell-based
How it was run: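 CEM cells grown with conjugate (0.1 and 0.5 mM, dissolved in DMSO; final DMSO 5%) plus [methyl-3H]thymidine 5 µCi/mL for 48 h. Nucleic acids lysed with 1% NP-40, TCA-precipitated onto glass-fibre filters and scintillation counted. Results given as % of DMSO control, from three independent experiments.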

Nucleic Acid [13] = assay: Inhibition of transactivation response element RNA-mediated transcription in HIV1 pseudovirions infected in human CEM cells assessed as reduction in luciferase activity at 800 nM incubated 48 hrs post-infection measured after 72 hrs by reporter gene assay; assay type: cell-based; conditions: Human immunodeficiency virus 1, CCRF-CEM; how it was run: as §3
[14] = Human immunodeficiency virus 1, CCRF-CEM

With `Cc1cn(CC(=O)N(CCN)CC(=O)NCCN(CC(=O)NCCN(CC(=O)NCCN(CC(=O)NCCN(CC(=O)NCCN(CC(=O)NCCN(CC(=O)NCCN(CC(=O)NCCN(CC(=O)NCCN(CC(=O)NCCN(CC(=O)NCCN(CC(=O)NCCN(CC(=O)NCCN(CC(=O)NCCN(CC(=O)NCCN(CC(=O)N[C@@H](CCCCNC(=S)Nc2ccc(-c3c4ccc(=O)cc-4oc4cc(O)ccc34)c(C(=O)O)c2)C(N)=O)C(=O)Cn2cc(C)c(=O)[nH]c2=O)C(=O)Cn2ccc(N)nc2=O)C(=O)Cn2cc(C)c(=O)[nH]c2=O)C(=O)Cn2cnc3c(N)ncnc32)C(=O)Cn2cnc3c(=O)[nH]c(N)nc32)C(=O)Cn2cnc3c(N)ncnc32)C(=O)Cn2ccc(N)nc2=O)C(=O)Cn2cc(C)c(=O)[nH]c2=O)C(=O)Cn2ccc(N)nc2=O)C(=O)Cn2cnc3c(=O)[nH]c(N)nc32)C(=O)Cn2cnc3c(=O)[nH]c(N)nc32)C(=O)Cn2cnc3c(N)ncnc32)C(=O)Cn2ccc(N)nc2=O)C(=O)Cn2ccc(N)nc2=O)C(=O)Cn2ccc(N)nc2=O)c(=O)[nH]c1=O` the Drug uptake (CCRF-CEM [1]) was “Not Active”.
In the case of `Cc1cn(CC(=O)N(CCNC(=O)CN(CCNC(=O)CN(CCNC(=O)CN(CCNC(=O)CN(CCNC(=O)CN(CCNC(=O)CN(CCNC(=O)CN(CCNC(=O)CN(CCNC(=O)CN(CCNC(=O)CN(CCNC(=O)CN(CCNC(=O)CN(CCNC(=O)CN(CCNC(=O)CN(CCNC(=O)CN(CCNC(=O)CCC(=O)NCCCCCCO[C@@H]2[C@@H](O)[C@H](N)C[C@H](N)[C@H]2O[C@H]2O[C@H](CN)[C@@H](O)[C@H](O)[C@H]2N)C(=O)Cn2cc(C)c(=O)[nH]c2=O)C(=O)Cn2ccc(N)nc2=O)C(=O)Cn2ccc(N)nc2=O)C(=O)Cn2ccc(N)nc2=O)C(=O)Cn2cnc3c(N)ncnc32)C(=O)Cn2cnc3c(=O)[nH]c(N)nc32)C(=O)Cn2cnc3c(=O)[nH]c(N)nc32)C(=O)Cn2ccc(N)nc2=O)C(=O)Cn2cc(C)c(=O)[nH]c2=O)C(=O)Cn2ccc(N)nc2=O)C(=O)Cn2cnc3c(N)ncnc32)C(=O)Cn2cnc3c(=O)[nH]c(N)nc32)C(=O)Cn2cnc3c(N)ncnc32)C(=O)Cn2cc(C)c(=O)[nH]c2=O)C(=O)Cn2ccc(N)nc2=O)CC(N)=O)c(=O)[nH]c1=O`, the Drug uptake (CCRF-CEM [2]) is reported as 30%.
For `CO[C@H]1O[C@H](CN)[C@@H](OCCCCCC(=O)NCCN(CC(=O)NCCN(CC(=O)NCCN(CC(=O)NCCN(CC(=O)NCCN(CC(=O)NCCN(CC(=O)NCCN(CC(=O)NCCN(CC(=O)NCCN(CC(=O)NCCN(CC(=O)NCCN(CC(=O)NCCN(CC(=O)NCCN(CC(=O)NCCN(CC(=O)NCCN(CC(=O)NCCN(CC(N)=O)C(=O)Cn2cc(C)c(=O)[nH]c2=O)C(=O)Cn2ccc(N)nc2=O)C(=O)Cn2cc(C)c(=O)[nH]c2=O)C(=O)Cn2cnc3c(N)ncnc32)C(=O)Cn2cnc3c(=O)[nH]c(N)nc32)C(=O)Cn2cnc3c(N)ncnc32)C(=O)Cn2ccc(N)nc2=O)C(=O)Cn2cc(C)c(=O)[nH]c2=O)C(=O)Cn2ccc(N)nc2=O)C(=O)Cn2cnc3c(=O)[nH]c(N)nc32)C(=O)Cn2cnc3c(=O)[nH]c(N)nc32)C(=O)Cn2cnc3c(N)ncnc32)C(=O)Cn2ccc(N)nc2=O)C(=O)Cn2ccc(N)nc2=O)C(=O)Cn2ccc(N)nc2=O)C(=O)Cn2cc(C)c(=O)[nH]c2=O)[C@H](O)[C@H]1N`, the Activity (Nucleic Acid [3]) was “inactive”, the Activity (Nucleic Acid [4]) was “Active” and the Activity (Nucleic Acid [5]) was “inactive”. The Activity (Nucleic Acid [6]) was “inactive”, the inhibition (Nucleic Acid [7]) was “Active” and the inhibition (Nucleic Acid [8]) was 75%. For the same molecule, the IC50 (Nucleic Acid [9]; [14]) was 800 nM, the inhibition (Nucleic Acid [9]; [14]) was “Dose-dependent effect” and the Activity (Nucleic Acid [10]) was 50%. The Stability [11] was “Stable”, the Activity (CCRF-CEM [12]) was “Non-toxic” and the inhibition (Nucleic Acid [13]) was 50%.

Source: ChEMBL document CHEMBL2163276, “A peptide nucleic acid-aminosugar conjugate targeting transactivation response element of HIV-1 RNA genome shows a high bioavailability in human cells and strongly inhibits tat-mediated transactivation of HIV-1 transcription” (J Med Chem, 2012)
